# In the library only some 4.5% were active in any assay of this set; here they are far more common.
# GPR7 antag: GPR7 receptor antagonists, primary screen, cell-based, fluorescence, single concentration. Neuropeptides B/W receptor type 1 (Homo sapiens), P48145. GPR7-expressing cells, fluorescence antagonist assay. inhibition, % at 4.4 µM. 290,000 compounds, 1.1% hits; in the data active = inhibition above about 16%, passing the limit was not always enough;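 also: cells stimulated with the agonist NPW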
# CHO parental Ca: ATP-evoked calcium signal inhibitors, parental CHO, primary screen, counter-screen for OX1R antagonist project, cell-based, fluorescence, Fluo-8 calcium dye | parental CHO-K1, ATP-induced calcium, Fluo-8 fluorescence | inhibition, % at 5.6 µM | 330,000 compounds, 0.63% hits;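 active = inhibition above that plate's mean sample inhibition plus 3 SD, cut at about 26% in these data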
#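 Assay system: untransfected parental CHO cell line. Also added: ATP agonist challenge. Dosing: one dose, 5.6 µM nominal. Measured by: Fluo-8 fluorescence. Read-out: % inhibition. Benchmarks: ATP wells versus no-ATP DMSO wells. Repeats: no replicates.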
# TAAR1 ag: human TAAR1 agonists, primary screen, Fluo-8 calcium fluorescence, CHO RD-HGA16 cells. vehicle wells 0%, saturating PEA agonist 100%. Trace amine-associated receptor 1 (Homo sapiens), Q96RJ0. 360,000 compounds, 0.99% hits. activation, % at 3 µM;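 active = activation above the mean activation of all test compounds in the run plus 3 SD, cut at about 38% in these data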
#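 Assay system: CHO-derived RD-HGA16 cells with stable Gα16 and human TAAR1; timing: 17-24 h seeding, 75 min 37 °C dye, 30 min RT; read-out: % activation from peak over basal fluorescence ratio, DMSO-to-PEA scaled; measured by: kinetic Fluo-8 calcium fluorescence; benchmarks: low control DMSO, high control PEA (EC100); doses: 3 µM single concentration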
# OX1R antag-1: antagonists of human orexin 1 receptor (OX1R); Orexin/Hypocretin receptor type 1 (Homo sapiens), O43613; OX1R-expressing cells, FRET antagonist read-out; inhibition, % at 6.6 µM; 330,000 compounds, 1.8% hits; in the data active = inhibition mostly above about 38%, no sharp cut-off; inactive = mostly below about 40%
# Target sequence (O43613 whole entry, looked up): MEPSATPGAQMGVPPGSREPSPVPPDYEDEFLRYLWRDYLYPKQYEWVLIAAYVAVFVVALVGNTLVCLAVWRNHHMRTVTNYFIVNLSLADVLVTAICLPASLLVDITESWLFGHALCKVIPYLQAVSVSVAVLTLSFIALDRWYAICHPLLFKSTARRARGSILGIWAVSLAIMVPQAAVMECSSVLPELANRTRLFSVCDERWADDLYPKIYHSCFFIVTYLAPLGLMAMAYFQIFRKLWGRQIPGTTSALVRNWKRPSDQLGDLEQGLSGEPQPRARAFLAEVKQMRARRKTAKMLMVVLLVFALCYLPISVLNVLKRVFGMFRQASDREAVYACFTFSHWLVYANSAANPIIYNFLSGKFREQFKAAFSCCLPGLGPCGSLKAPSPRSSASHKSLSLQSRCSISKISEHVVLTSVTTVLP
# TAAR1 antag: human TAAR1 antagonists, primary screen, Fluo-8 calcium fluorescence, CHO RD-HGA16 cells. 360,000 compounds, 1.5% hits. inhibition, % at 3 µM. Trace amine-associated receptor 1 (Homo sapiens), Q96RJ0. antagonist;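 active = inhibition above a per-plate cutoff, the mean inhibition of test compounds on that plate plus 3 SD, cut at about 49% in these data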
#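 test system = CHO RD-HGA16 cells bearing hTAAR1 | replication = singlicate | controls = DMSO-only wells and EC80 β-PEA-stimulated wells | reagent = EC80 β-phenethylamine stimulus | read-out basis = percent inhibition of PEA-evoked calcium signal, max/basal emission ratio | schedule = seeding 17-24 h prior, 75-min 37 °C, 30-min RT dye loading | signal = kinetic Fluo-8 calcium fluorescence measurement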
# OX1R antag-2: OX1R (HCRTR1) antagonists, primary screen, fluorescence, CHO/OX1R cells, Fluo-8 calcium, orexin A | inhibition, % at 5 µM | Fluo-8 calcium fluorescence | 330,000 compounds, 0.43% hits;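 active = inhibition above its plate's threshold, mean inhibition of all tested compounds on the plate plus 3 SD, cut at about 37% in these data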
# Hits are given with their value; 0 = inactive; - = no result shown.
SMILES,GPR7 antag,CHO parental Ca,TAAR1 ag,OX1R antag-1,TAAR1 antag,OX1R antag-2
Cc1ccc(S(=O)(=O)N2CCCC2CNC(=O)c2ccc(F)c(F)c2)cc1 (stereo unspecified),-,0,0,70,0,0
COc1ccc(CCC(=O)Nc2cccc(S(=O)(=O)N3CCCCCC3)c2)cc1OC,-,0,0,0,0,0
Cc1ccc(NC(=O)c2cc(-c3ccccc3)nn2-c2ccccc2)cc1,0,0,0,0,0,0
O=C(Nc1cccc([N+](=O)[O-])c1)c1cnccn1,0,0,0,0,0,0
CCn1c2ccccc2c2cc(CN3CCN(Cc4cc(OC)ccc4O)CC3)ccc21,0,0,0,49.6,0,0
Cc1ccc(NC(=O)COc2ccccc2C(N)=O)cc1S(=O)(=O)N1CCCCCC1,-,0,0,0,0,53
COc1ccc(S(=O)(=O)/N=C2\C=C(Nc3ccc(O)cc3)C(=O)c3ccccc32)cc1,0,0,0,0,51,0
Cc1ccc(-n2c(C)cc(C(=O)CSc3nncs3)c2C)cc1,0,0,0,57,0,92
CC(=O)Nc1cccc(NC(=O)Nc2ccc(C(C)=O)cc2)c1,0,0,0,0,0,0
COc1ccc(OCC(=O)OCC(=O)c2ccc(OC)c(F)c2)cc1,-,0,0,0,0,0
CC1Cc2ccccc2N1C(=O)C1CCCCN1S(=O)(=O)c1ccccc1 (stereo unspecified),0,0,0,49,0,0
O=C(NNc1ccnc2cc(Cl)ccc12)C1CCCCC1,0,34.6,0,0,0,0
O=C1C(Cl)=C(NCCCN2CCOCC2)C(=O)N1CCc1ccccc1,0,0,0,0,0,0
CC1CCC(C(C)C)C(OCC(O)CNC(C)c2ccccc2)C1 (stereo unspecified),0,0,0,0,0,0
Cc1ccc2nc(SCC(=O)NC3CCCc4ccccc43)[nH]c2c1 (stereo unspecified),0,0,0,73,0,0
COc1cccc(/C=N/Nc2ncnc(N)c2[N+](=O)[O-])c1OC,0,0,-,0,-,0
CCCOC(=O)c1ccc(OCC(O)Cn2c(C)nc3ccccc32)cc1 (stereo unspecified),0,-,0,-,54,-
Cc1sc2ncnc(N3CCC(C(=O)Nc4nnc(CC(C)C)s4)CC3)c2c1C,-,0,0,0,0,0
CCOC(=O)c1ccc(NC(=S)N2CCCC(C(=O)OCC)C2)cc1 (stereo unspecified),0,0,0,0,0,0
O=C(CSc1nccn1Cc1ccc(F)cc1)NC1CCCCC1,-,-,0,-,0,-
O=C1N2CCSC2=NC1(Nc1nccs1)C(F)(F)F (stereo unspecified),0,0,0,47.5,0,0
COC(=O)c1ccc(NC(=O)CSc2nn3c(=O)c(C)nnc3s2)cc1,0,0,0,0,0,0
Cc1ccc(C(=O)N2CCC[C@@H]2C(=O)N2CCC[C@@H]2C(=O)NCc2ccccc2)cc1,-,-,0,-,0,-
Cc1ccc2nc(C(C)O)[nH]c2c1 (stereo unspecified),0,45.0,0,0,0,0
COc1ccc(C(=O)N(C)[C@H]2C[C@H]3c4[nH]c5c(-c6ccccc6)cccc5c4CCN3C(=O)[C@H]2[C@H](C)O)cc1,-,-,0,-,0,-
SMILES,GPR7 antag,CHO parental Ca,TAAR1 ag,OX1R antag-1,TAAR1 antag,OX1R antag-2
Cc1n[nH]c(=O)c2c(NC(=O)CSc3nncs3)oc(C)c12,-,0,0,47.7,0,0
O=S1(=O)CCOCCCN1Cc1ccccc1,0,0,0,0,0,0
CCN(CC)CCCNC(=O)c1cc2cc(Cl)ccc2nc1N,-,-,0,-,0,-
COc1ccc(CN(CCC(c2ccc(F)cc2)C2CCOC(C)(C)C2)C(=O)c2ccco2)cc1 (stereo unspecified),0,0,0,0,64,0
CCOc1ccc(S(=O)(=O)NCc2ccccn2)cc1NC(=O)c1ccccc1F,0,0,0,0,0,0
N#C/C(=C/c1ccc(-c2cc([N+](=O)[O-])ccc2Cl)o1)C(N)=O,0,0,0,54,0,0
COc1ccc(-c2n[nH]c(C)c2-c2ccc(Cl)cc2)c(O)c1,0,98,0,0,0,0
CC(C)c1ccc(CC(=O)N2CCC2(C)C(=O)NCCC#N)cc1 (stereo unspecified),-,-,0,-,0,-
Cc1ccc2[nH]c(=O)c(CN(Cc3cccnc3)Cc3nnnn3CC3CCCO3)cc2c1 (stereo unspecified),0,0,0,0,0,0
O=C(O)CCCN1C(=O)c2ccc(Oc3cccc([N+](=O)[O-])c3)cc2C1=O,0,0,0,0,0,0
CCOc1cc(CNCCO)cc(Br)c1OCc1ccccc1Cl,0,0,46,0,0,0
Cc1ccc(S(=O)(=O)C=CS(=O)(=O)c2ccc(C)cc2)cc1,-,-,0,-,50,-
COc1cccc(/C=N/Nc2ncnc(Cl)c2N)c1O,0,0,0,0,0,0
CCOC(=O)C1=CN(Cc2ccco2)S(=O)(=O)N(C)C1CC (stereo unspecified),-,0,0,0,0,0
O=C(Nc1ccc(Br)cn1)c1ccc(Cl)s1,0,0,0,52.5,0,0
O=S(=O)(c1ccc(F)cc1)N1CCc2ccccc21,0,0,0,0,0,0
O=S1(=O)c2ccc(Br)cc2OC2CCCN1C2 (stereo unspecified),-,-,0,-,0,-
COc1ccc(C2=CC(=O)CC(C)(C)C2=O)cc1,-,-,0,-,0,-
O=C(NCCc1ccc(O)c(Br)c1)c1ccc(Br)o1,-,-,0,-,0,-
O=C(Nc1ccc2c(c1)OCCO2)C(=O)c1c[nH]c2ccccc12,0,0,0,49.9,53.8,0
COc1ccccc1NC(=O)Nc1nc(CC(=O)NCc2ccc(F)cc2)cs1,-,0,0,0,52.3,0
CCOc1ccccc1CNCCNC(=O)c1nonc1N,0,0,0,0,0,0
CC(C)C[C@H]1COc2cc(N3CCOCC3)ccc2S(=O)(=O)N1,-,-,0,-,0,-
CCN1CCN(c2ccc(S(=O)(=O)N3CCCCC3)cc2NC(=O)Cc2c(F)cccc2Cl)CC1,0,0,0,0,0,0
CCOCCCNC(=O)/C=C1\Sc2ccccc2N(Cc2ccccc2F)C1=O,19,0,0,44,0,0
O=[N+]([O-])c1cccnc1Oc1ccc(OCc2ccccc2)cc1,0,0,0,0,0,0
CCC(=O)N1CCN(c2ccccc2NC(=O)c2ccc([N+](=O)[O-])o2)CC1,0,0,0,0,0,0
C(=N\Nc1nc2ccccc2s1)/c1ccccn1,0,0,0,60,0,0

# Source: PubChem
